ChEMBL document CHEMBL3272128, “Antileukemic activity of derivatives of 1-phenyl-2,5-dimethyl-3,4-bis(hydroxymethyl)pyrrole bis(N-methylcarbamate)” (J Med Chem, 1977)

Key:
Mus musculus [1] = assay: Toxicity in male CDF1 mouse allografted with mouse P388 cells assessed as survivors on day 5 at 12.5 mg/kg, ip using hydroxypropylcellulose suspension; type: organism-based; design: dose 12.5 mg/kg, route intraperitoneal; details: in vivo
Method in brief: (§1)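 Male CDF1 mice received an ip inoculation of P388 leukemia ascitic fluid. Dosing was ip in a hydroxypropylcellulose (Flucel) suspension, once daily for nine days, beginning 24 h after tumor implantation. Toxicity was scored as survivors recorded on the fifth day.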

P388 [2] = assay: Antileukemic activity against mouse P388 cells allografted in male CDF1 mouse assessed as change in body weight at 25 mg/kg, ip using hydroxypropylcellulose suspension total 9 daily doses started 24 hrs after tumor inoculation; type: functional; details: route intraperitoneal
Method in brief: (§2)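 Male CDF1 mice were inoculated ip with P388 ascitic fluid. Compound was given ip as a Flucel (hydroxypropylcellulose) suspension, nine daily doses from 24 h after inoculation. Animal weight difference (T − C, g) was recorded on the fifth day.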

P388 [3] = assay: Antileukemic activity against mouse P388 cells allografted in male CDF1 mouse assessed as change in body weight at 12.5 mg/kg, ip using hydroxypropylcellulose suspension total 9 daily doses started 24 hrs after tumor inoculation; type: functional; details: route intraperitoneal; method in brief: as §2
P388 [4] = assay: Antileukemic activity against mouse P388 cells allografted in male CDF1 mouse assessed as tumor growth inhibition at 50 mg/kg, ip using hydroxypropylcellulose suspension total 9 daily doses started 24 hrs after tumor inoculation; type: functional; details: route intraperitoneal
Method in brief: (§3)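 Male CDF1 mice received P388 ascitic fluid ip, then ip doses in Flucel (hydroxypropylcellulose) suspension, nine daily, beginning 24 h after inoculation. Efficacy was median survival time as % T/C; values > 125 were considered significant.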

Mus musculus [5] = assay: Toxicity in male CDF1 mouse allografted with mouse P388 cells assessed as survivors on day 5 at 25 mg/kg, ip using hydroxypropylcellulose suspension; type: organism-based; design: dose 25 mg/kg, route intraperitoneal; details: in vivo; method in brief: as §1
P388 [6] = assay: Antileukemic activity against mouse P388 cells allografted in male CDF1 mouse assessed as tumor growth inhibition at 25 mg/kg, ip using hydroxypropylcellulose suspension total 9 daily doses started 24 hrs after tumor inoculation; type: functional; details: route intraperitoneal; method in brief: as §3
P388 [7] = assay: Antileukemic activity against mouse P388 cells allografted in male CDF1 mouse assessed as change in body weight at 50 mg/kg, ip using hydroxypropylcellulose suspension total 9 daily doses started 24 hrs after tumor inoculation; type: functional; details: route intraperitoneal; method in brief: as §2
P388 [8] = assay: Antileukemic activity against mouse P388 cells allografted in male CDF1 mouse assessed as tumor growth inhibition at 12.5 mg/kg, ip using hydroxypropylcellulose suspension total 9 daily doses started 24 hrs after tumor inoculation; type: functional; details: route intraperitoneal; method in brief: as §3
P388 [9] = assay: Antileukemic activity against mouse P388 cells allografted in male CDF1 mouse assessed as change in body weight at 25 mg/kg, ip using saline as vehicle total 9 daily doses started 24 hrs after tumor inoculation; type: functional; details: route intraperitoneal
Method in brief: (§4)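 In male CDF1 mice bearing ip-inoculated P388 ascitic fluid, drug was given ip in saline vehicle, once daily for nine doses starting 24 h after inoculation. Body weight difference, treated minus control (g), was recorded on day 5.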

Mus musculus [10] = assay: Toxicity in male CDF1 mouse allografted with mouse P388 cells assessed as survivors on day 5 at 12.5 mg/kg, ip using saline as vehicle; type: organism-based; design: dose 12.5 mg/kg, route intraperitoneal; details: in vivo
Method in brief: (§5)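 P388 leukemia ascitic fluid was implanted ip into male CDF1 mice. Compound was given ip in saline vehicle as nine daily doses, starting 24 h post-inoculation. Survivor counts were taken on day 5.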

Mus musculus [11] = assay: Toxicity in male CDF1 mouse allografted with mouse P388 cells assessed as survivors on day 5 at 25 mg/kg, ip using saline as vehicle; type: organism-based; design: dose 25 mg/kg, route intraperitoneal; details: in vivo; method in brief: as §5
P388 [12] = assay: Antileukemic activity against mouse P388 cells allografted in male CDF1 mouse assessed as tumor growth inhibition at 12.5 mg/kg, ip using saline as vehicle total 9 daily doses started 24 hrs after tumor inoculation; type: functional; details: route intraperitoneal
Method in brief: (§6)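 P388 ascitic fluid was given ip to male CDF1 mice. Treatment was ip in saline, nine daily doses from 24 h post-inoculation. Median survival time was expressed as % T/C, and % T/C > 125 was considered significant.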

P388 [13] = assay: Antileukemic activity against mouse P388 cells allografted in male CDF1 mouse assessed as change in body weight at 50 mg/kg, ip using saline as vehicle total 9 daily doses started 24 hrs after tumor inoculation; type: functional; details: route intraperitoneal; method in brief: as §4
P388 [14] = assay: Antileukemic activity against mouse P388 cells allografted in male CDF1 mouse assessed as change in body weight at 12.5 mg/kg, ip using saline as vehicle total 9 daily doses started 24 hrs after tumor inoculation; type: functional; details: route intraperitoneal; method in brief: as §4
P388 [15] = assay: Antileukemic activity against mouse P388 cells allografted in male CDF1 mouse assessed as tumor growth inhibition at 25 mg/kg, ip using saline as vehicle total 9 daily doses started 24 hrs after tumor inoculation; type: functional; details: route intraperitoneal; method in brief: as §6
P388 [16] = assay: Antileukemic activity against mouse P388 cells allografted in male CDF1 mouse assessed as tumor growth inhibition at 50 mg/kg, ip using saline as vehicle total 9 daily doses started 24 hrs after tumor inoculation; type: functional; details: route intraperitoneal; method in brief: as §6
Mus musculus [17] = assay: Toxicity in male CDF1 mouse allografted with mouse P388 cells assessed as survivors on day 5 at 50 mg/kg, ip using hydroxypropylcellulose suspension; type: organism-based; design: dose 50 mg/kg, route intraperitoneal; details: in vivo; method in brief: as §1

Question: Which results are given for CNC(=O)OCc1c(COC(=O)NC)c(C)n(-c2ccc3c(c2)OCO3)c1C?
Answer: Activity (Mus musculus [1]): Non-toxic; Activity (P388 [2]): -1.6 g; Activity (P388 [3]): -1.1 g; T/C (P388 [4]): <50%; Activity (Mus musculus [5]): Non-toxic; T/C (P388 [6]): 146%; Activity (P388 [7]): -3.4 g; T/C (P388 [8]): 132%

Question: With CNC(=O)OCc1c(COC(=O)NC)c(C)n(-c2ccc(Cl)cc2)c1C as the compound, how does the Activity (P388 [9]) read?
Answer: The Activity was -3.8 g.

Question: And the Activity (Mus musculus [10])?
Answer: The Activity was “Non-toxic”.

Question: And the Activity (Mus musculus [11])?
Answer: Its Activity is “Non-toxic”.

Question: And the T/C (P388 [12])?
Answer: The T/C was 145%.

Question: What about the Activity (P388 [13]) of the same compound?
Answer: Its Activity is -2.9 g.

Question: And the Activity (P388 [14])?
Answer: Its Activity is -1.3 g.

Question: And the T/C (P388 [15])?
Answer: Its T/C is 142%.

Question: And the T/C (P388 [16])?
Answer: The T/C was 80%.

Question: For CNC(=O)OCc1c(COC(=O)NC)c(C)n(-c2ccc(F)cc2)c1C, which Activity (Mus musculus [1]) is on record?
Answer: Its Activity is “Non-toxic”.

Question: What about the Activity (P388 [2]) of the same compound?
Answer: The Activity was -2.1 g.

Question: And the Activity (Mus musculus [17])?
Answer: Its Activity is “Non-toxic”.

Question: And the Activity (P388 [3])?
Answer: Its Activity is -2.6 g.

Question: What about the T/C (P388 [4]) of the same compound?
Answer: Its T/C is 133%.

Question: What about the Activity (Mus musculus [5]) of the same compound?
Answer: Its Activity is “Non-toxic”.

Question: What about the T/C (P388 [6]) of the same compound?
Answer: The T/C was 155%.

Question: And the Activity (P388 [7])?
Answer: Its Activity is -2.6 g.

Question: And the T/C (P388 [8])?
Answer: Its T/C is 142%.

Question: Which Activity (Mus musculus [1]) does the source give for COc1ccc(-n2c(C)c(COC(C)=O)c(COC(C)=O)c2C)cc1 here?
Answer: The Activity was “Non-toxic”.

Question: And the Activity (P388 [2])?
Answer: Its Activity is -3.8 g.

Question: And the Activity (P388 [3])?
Answer: The Activity was -1.6 g.

Question: What about the T/C (P388 [4]) of the same compound?
Answer: Its T/C is 75%.

Question: What about the Activity (Mus musculus [5]) of the same compound?
Answer: Its Activity is “Non-toxic”.

Question: What about the T/C (P388 [6]) of the same compound?
Answer: Its T/C is 95%.

Question: What about the Activity (P388 [7]) of the same compound?
Answer: Its Activity is -3.2 g.

Question: What about the T/C (P388 [8]) of the same compound?
Answer: Its T/C is 157%.

Question: What does the source list for CNC(=O)OCc1c(COC(=O)NC)c(C)n(-c2ccc(OC)cc2)c1C?
Answer: Activity (Mus musculus [1]): Non-toxic; Activity (P388 [2]): -2.4 g; Activity (Mus musculus [17]): Non-toxic; Activity (P388 [3]): -2.6 g; T/C (P388 [4]): 171%; Activity (Mus musculus [5]): Non-toxic; T/C (P388 [6]): 142%; Activity (P388 [7]): -0.5 g; T/C (P388 [8]): 152%
